# Source: PubChem BioAssay (several laboratories)
# NR1D1 modulator: modulators of Rev-erb alpha DNA binding, primary screen, biochemical, FITC-DNA, fluorescence polarization, uHTS; actives 0.79% (n = 370,000); activity, % at 10 µM; Rev-erbα–FITC-DNA binding, 90 min; Nuclear receptor subfamily 1 group D member 1 (Homo sapiens), P20393;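 active means activity above about 14%, limit read from the data; passing the limit was not always enough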
# Target sequence (P20393 whole entry, looked up): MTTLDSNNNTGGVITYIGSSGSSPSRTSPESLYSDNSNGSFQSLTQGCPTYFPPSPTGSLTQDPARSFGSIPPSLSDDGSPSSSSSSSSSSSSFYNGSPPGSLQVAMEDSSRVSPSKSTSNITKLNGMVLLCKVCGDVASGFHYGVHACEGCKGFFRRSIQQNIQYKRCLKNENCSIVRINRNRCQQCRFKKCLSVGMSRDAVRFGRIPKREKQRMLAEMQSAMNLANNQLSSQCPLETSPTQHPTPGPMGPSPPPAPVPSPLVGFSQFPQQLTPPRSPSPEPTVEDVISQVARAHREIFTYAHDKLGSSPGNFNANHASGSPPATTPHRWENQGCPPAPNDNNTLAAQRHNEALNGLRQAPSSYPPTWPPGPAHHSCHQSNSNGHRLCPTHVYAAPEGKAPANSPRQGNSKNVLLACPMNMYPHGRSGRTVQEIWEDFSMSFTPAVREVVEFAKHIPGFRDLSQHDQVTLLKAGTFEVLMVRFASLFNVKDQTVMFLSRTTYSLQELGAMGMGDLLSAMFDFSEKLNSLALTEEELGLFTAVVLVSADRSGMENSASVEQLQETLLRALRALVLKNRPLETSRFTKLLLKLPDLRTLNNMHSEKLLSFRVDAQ
# NR2E3 ag-1: inhibitors of NR2E3-RetCOR corepressor binding, primary screen, NR2E3 agonist project, biochemical, TR-FRET, GST-NR2E3, biotin-RetCOR. actives 0.12% (n = 320,000). AID 2300, 2010. Photoreceptor-specific nuclear receptor (Homo sapiens), Q9Y5X4. 1536-well. inhibition of corepressor binding, % at 4.78 µM;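 active means percent inhibition above the cutoff of mean plus 3 SD of all tested compounds, set per screening campaign, cut at about 20% in these data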
#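 Material – GST-tagged NR2E3 plus biotinylated RetCOR corepressor · Quantity – NR2E3 fusion 1.35 nM · Times – 5 h incubation at 4 °C · Medium – pH 7.5 Tris-based buffer · Technique – TR-FRET, Eu(K)-anti-GST donor, streptavidin-D2 acceptor, ex 340, em 617/671 nm · Benchmarks – high control biotin, low control 0.6% DMSO · Format – 1536-well plates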
# NR2E3 ag-2: NR2E3 agonists in two-hybrid cells, primary screen, cell-based, luminescence, CHO-S, Gal4-NCOR/VP16-NR2E3; luciferase; inhibition of corepressor binding, % at 3.98 µM; actives 0.35% (n = 360,000); AID 602229, 2012;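 active means inhibition above the mean of all tested compounds plus 3 SD, cut at about 70% in these data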;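 further: higher means lower luciferase signal from less NR2E3 corepressor binding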
# PG9 binder: binders of HIV-1 gp120 antibody PG9, primary screen, biochemical, TR-FRET | TR-FRET gp120-PG9 antibody binding | inhibition, % at 6.7 µM | actives 0.43% (n = 360,000) | AID 624416, 2012; in the data active means inhibition above about 8.5%
# NR1D1 mod conf: modulators of Rev-erb alpha DNA binding, confirmation, biochemical, FITC-DNA, fluorescence polarization, single point; shares compounds with NR1D1 modulator; 90 min; activation, % at 25 µM; actives 61% (n = 3,000);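 active means activation at or above a set limit, or at least 3 SD above the negative control mean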
# RORg DNA counter: modulation of RORgamma DNA binding, dose response, counter-screen for Rev-erb alpha modulator project, biochemical, fluorescence polarization, FITC-DNA; purified RORgamma protein-FITC-DNA binding; IC50, µM; actives 8% (n = 910); AID 1259320, 2017; shares compounds with NR1D1 modulator;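 active means Compounds whose fitted half-maximal concentration for disrupting protein-DNA binding is below 10 micromolar; the record names Rev-erb in its text, so the target is in doubt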
# A number is an active result; i = inactive; nt = no result given. Rows were chosen to be rich in hits. Some 1.4% of all compounds tested hit in one or more screens of this group.
SMILES,NR1D1 modulator,NR2E3 ag-1,NR2E3 ag-2,PG9 binder,NR1D1 mod conf,others
C=CCOC(=O)N[C@H](c1ccccc1)[C@H](C)/C=C/CC(=O)OC,i,nt,nt,nt,nt,
CCOC(=O)c1sc(NC(=S)NC(=O)c2cccc(OC)c2)nc1C,94,i,i,i,38,RORg DNA counter=i
COC(=O)c1sc(NC(=S)NC(=O)c2cc(OC)c(OC)c(OC)c2)nc1C,57,i,i,i,i,
CCN(CC)c1ccc(NC(=O)c2ccc3c(c2)OCO3)cc1,16,i,i,i,i,
Cc1cccc(NC(=O)N2CCC(N(C)CCC(C)C)CC2)c1,i,nt,nt,nt,nt,
COc1ccc(CNC(=O)Cn2nc(-c3ccc4c(c3)OCCO4)ccc2=O)cc1,i,i,i,i,nt,
O=c1c2ccccc2nc2sc3ccccc3n12,21.6,i,i,i,32.3,RORg DNA counter=i
Cn1nnnc1Sc1ncnc2scc(-c3ccc(F)cc3)c12,i,i,i,i,nt,
CCCCNC(=O)C[C@@H]1C(=O)N(CCc2ccc(Cl)cc2)C2=CCCCC[C@]21C(=O)OC,i,nt,nt,nt,nt,
Cc1c(/C(O)=C2/C(=O)C(=O)N(CCN3CCOCC3)C2c2cccs2)cnn1-c1ccccc1 (stereo not drawn),21.2,i,i,i,25.6,
O=C(O)CCN1C(=O)/C(=C/c2cccc(OCc3ccc(F)cc3)c2)SC1=S,i,nt,nt,nt,nt,
CCc1cc2cc(C)ccc2nc1SCC(=O)NC1CCCC1,31.6,i,i,i,34.6,RORg DNA counter=i
CCOC(=O)Cc1c[nH]c2ccc([N+](=O)[O-])cc12,i,nt,i,i,nt,
CCOc1ccc(C(C)=O)cc1COC(=O)c1cc([N+](=O)[O-])ccc1N1CCOCC1,13.7,i,i,i,i,
COc1ccc(C2=NN(C(=O)CSc3nc(=O)n4cccc(C)c4n3)C(c3ccc(C)cc3)C2)cc1 (stereo not drawn),39.3,i,i,i,i,
O=C1CC(c2ccccc2)Cc2nc(N3CCc4ccccc43)ncc21 (stereo not drawn),29.6,i,i,i,23.4,
CCOC(=O)c1c(NC(=O)c2c(Br)cnn2CC)sc(C)c1C,28,i,i,i,i,
COC(=O)/C=c1/sc2nc3ccccc3n2c1=O,i,i,i,i,nt,
COc1ccc(C(=O)N2C(=O)c3ccc(N)cc3C2=O)cc1,23.2,i,i,i,i,
O=C(CSc1nnc2scc(-c3ccccc3)n12)Nc1nsc(-c2ccccc2)n1,44,i,i,nt,39,RORg DNA counter=i
COc1ccc(S(=O)(=O)N2CCOCC2)cc1NC(=O)c1cccc2c(=O)c(C)c(-c3ccccc3)oc12,68.9,i,i,i,37.1,
CC(C)(C)NC(=O)Cn1c(=O)c(=O)n(Cc2ccccc2)c2ccc(Cl)cc21,i,i,i,i,nt,
COc1ccc2c(c1)c(=O)oc1cc(OCC(=O)NC3CC3)ccc12,24,i,i,i,34,RORg DNA counter=i
CC(=O)c1c(C(C)=O)c(C)n(-c2ccc(C(=O)O)cc2)c1C,i,i,i,i,nt,
Cc1cc(C(F)(F)F)n(-c2nc(C(=O)NN)cs2)n1,i,i,i,i,nt,
SMILES,NR1D1 modulator,NR2E3 ag-1,NR2E3 ag-2,PG9 binder,NR1D1 mod conf,others
CN1OC[C@@H]2CN(C(=O)CCc3ccccc3)[C@H](c3cccc(-c4ccc(C#N)cc4)c3)C[C@@H]21,i,nt,i,i,nt,
CC(=O)c1ccc(NC(=O)c2ccc(S(=O)(=O)N3CCCC3)cc2)cc1,i,i,i,i,nt,
COc1cc2c3nnc(-c4ccc(F)cc4)c-3cn(Cc3ccccc3F)c2cc1OC,21,nt,i,i,39,RORg DNA counter=i
CC(C)Cn1c(SC(C)C(=O)Nc2ccc3c(c2)OCCO3)nc2ccccc2c1=O (stereo not drawn),i,nt,i,i,nt,
CCCCNC(=O)C1c2ccccc2OCC(=O)N1Cc1ccc2c(c1)OCO2 (stereo not drawn),i,nt,i,i,nt,
Cc1ccc2c(c1)C1CS(=O)(=O)N(CC(C)C)C(=O)N1C2 (stereo not drawn),i,nt,nt,nt,nt,
CCN(CC)CCCNc1ccc2ncn3c4ccc(O)cc4c(=O)c1c23,92,nt,i,i,50,
COc1ccc(C(=O)c2c[nH]c(C(=O)NCc3cccs3)c2)cc1,43,i,i,i,63,RORg DNA counter=i
NS(=O)(=O)c1cccc(C(=O)NC2CCSc3ccccc32)c1 (stereo not drawn),i,i,i,i,nt,
NC(=O)c1cc[n+](CC2=C(C(=O)O)N3C(=O)[C@@H](NC(=O)Cc4cccs4)[C@H]3SC2)cc1,i,nt,nt,nt,nt,
COC(=O)c1cc(OC)c(OC)cc1NC(=S)Nc1cc(Cl)ccc1OC,i,i,i,i,nt,
O=C(COC(=O)c1cc(-c2ccc(Cl)s2)nc2ccccc12)NCc1ccco1,i,i,i,i,nt,
O=S1(=O)CC2c3ccccc3CN2CN1CCc1ccccc1 (stereo not drawn),i,nt,nt,nt,nt,
CC1CCN(c2ccc3c(c2)S(=O)(=O)c2cccc(C(=O)NC[C@@H]4CCCO4)c2C3=O)CC1,17.9,nt,i,i,i,
COc1cc(OC)cc(-n2c3nc4ccccc4nc3c3c(=O)n(CC4CCCO4)cnc32)c1 (stereo not drawn),300,i,nt,i,142,RORg DNA counter=i
O=C(Nc1c(C(=O)Nc2cccc(F)c2)oc2ccccc12)c1ccc2c(c1)OCO2,51,i,i,i,i,
O=C(CCN1C(=O)/C(=C/c2ccccc2)SC1=S)Nc1ccccn1,i,i,i,i,nt,
Cc1cccc(NC(=S)NNc2ncc(C(F)(F)F)cc2Cl)c1,i,i,i,i,nt,
CCCCOCCCNC(=O)C[C@H]1C[C@@]2(C(=O)OC)C(=C[C@H](COCc3ccccc3)O[C@@H]2C)N(Cc2ccc(Cl)cc2Cl)C1=O,i,nt,nt,nt,nt,
CCOCCCNC(=O)c1cc(-c2ccc(Br)s2)nc2ccccc12,21,i,i,i,i,
COc1cccc(C(=O)n2ccc3ccc(-c4ccc5ccn(C(=O)c6cccc(OC)c6)c5c4)cc32)c1,43.7,nt,nt,nt,85.4,RORg DNA counter=i
CCN1Cc2nnn(Cc3ccccc3)c2-c2ccccc2S1(=O)=O,i,nt,nt,nt,nt,
CCN(C(=O)[C@@H]1CC(=O)O[C@@H]1c1ccccc1)c1ccccc1,i,nt,nt,nt,nt,
CC1CC(=O)N(c2ccc(NCCc3ccc(O)cc3)c([N+](=O)[O-])c2)C1=O (stereo not drawn),18.9,i,i,i,i,
Cc1cccc(C(=O)OCC(=O)c2cccc(Br)c2)c1O,19,i,i,i,i,
O=S(=O)(/N=C(/Nc1nc2ccccc2s1)c1ccccc1)c1ccc(F)cc1,19.1,nt,i,i,i,
Cc1ccc(C(=O)n2ccc3ccc(-c4ccc5ccn(Cc6ccc(C#N)cc6)c5c4)cc32)cc1,40,nt,nt,nt,14,
O=C(NCc1ccccc1Cl)c1cccc2c1C(=O)c1ccc(-c3ccc(OC(F)(F)F)cc3)cc1S2(=O)=O,nt,nt,i,nt,nt,
